Experimental data as given in ChEMBL document CHEMBL1221395, “Synthesis, anticancer activity and mitochondrial mediated apoptosis inducing ability of 2,5-diaryloxadiazole-pyrrolobenzodiazepine conjugates” (Bioorg Med Chem, 2010).
Calls of active or inactive are those of the source. The calls are words filed in the database; no cut-off is given here.

Columns and labels:
[1] = tested on: A549; experiment: Cytotoxicity against human A549 cells after 24 hrs by WST-1 assay; format: functional; settings: A549, 24 h
[2] = tested on: Calf thymus DNA; experiment: Binding affinity to calf thymus DNA assessed as change in melting temperature after 18 hrs; format: nucleic-acid assay; settings: Bos taurus
How it was run: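 Thermal melting with duplex CT-DNA (100 µM in phosphate) and ligand (20 µM), added from methanol stock, [PBD]/[DNA] 1:5, in 10 mM sodium phosphate + 1 mM EDTA, pH 7.00; incubated at 37 °C for 18 h. A260 monitored while heating at 1 °C/min over 40–90 °C. Tm taken from d(A260)/dT maxima, corrected for methanol; ΔTm = Tm(DNA+ligand) − Tm(DNA alone); at least three determinations.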

[3] = tested on: PC-3; experiment: Cytotoxicity against human PC3 cells after 24 hrs by WST-1 assay; format: functional; settings: PC-3, 24 h
[4] = Cytotoxicity against human Gurav cells after 24 hrs by WST-1 assay; format: functional
[5] = tested on: HOP-62; experiment: Cytotoxicity against human HOP62 cells after 24 hrs by WST-1 assay; format: functional; settings: HOP-62, 24 h
[6] = Lipophilicity, log P of the compound; format: physicochemical; settings: octanol/water
[7] = Cytotoxicity against human DWD cells by SRB assay
[8] = tested on: A2780; experiment: Cytotoxicity against human A2780 cells by SRB assay
[9] = tested on: ZR-75-1; experiment: Cytotoxicity against human ZR-75-1 cells by SRB assay
[10] = tested on: KB; experiment: Cytotoxicity against human KB cells after 24 hrs by SRB assay
[11] = tested on: MCF7; experiment: Cytotoxicity against human MCF7 cells by sulforhodamine B assay
[12] = tested on: SiHa; experiment: Cytotoxicity against human SiHa cells after 24 hrs by SRB assay
[13] = tested on: COLO 205; experiment: Cytotoxicity against human COLO205 cells after 24 hrs by SRB assay; settings: COLO 205, 24 h
[14] = tested on: A-375; experiment: Induction of apoptosis in human A375 cells assessed as increase in Bax protein level at 4 uM after 24 hrs by Western blotting; format: functional, cell-based
How it was run: (§1)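 A375 cells treated at 4 µM for 24 h. Lysates cleared at 12,000 rpm for 10 min, and protein quantified by Bradford. 30 µg per lane run on 12% SDS-PAGE and transferred to PVDF. Blocked 2 h in TBST with 5% blocking powder. Primary antibody overnight at 4 °C, HRP secondary (1:2000) 1 h at room temperature. β-actin used as loading control; untreated cells as control.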

[15] = tested on: A-375; experiment: Induction of apoptosis in human A375 cells assessed as increase in cytochrome C protein level at 4 uM after 24 hrs by Western blotting; format: functional, cell-based; how it was run: as §1
[16] = tested on: A-375; experiment: Induction of apoptosis in human A375 cells assessed as increase in PARP protein level at 4 uM after 24 hrs by Western blotting; format: functional, cell-based; how it was run: as §1
[17] = tested on: A-375; experiment: Induction of apoptosis in human A375 cells assessed as increase in Caspase 3 activation at 4 uM after 24 hrs by fluorimetry; format: functional, cell-based
How it was run: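 A375 cells exposed to 4 µM compound. Cell lysate incubated with DEVD-AFC substrate, with or without DEVD-CHO inhibitor, at 37 °C for 1 h in a fluorescent caspase-3 kit. Fluorescence read at excitation 400 nm, emission 505 nm.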

[18] = tested on: A-375; experiment: Cell cycle arrest in human A375 cells assessed as accumulation at S phase after 24 hrs by FACS flow cytometry; parameters: concentration or dose not given beside the values
[19] = tested on: A-375; experiment: Cell cycle arrest in human A375 cells assessed as accumulation at G1 phase after 24 hrs by FACS flow cytometry; parameters: concentration or dose not given beside the values
[20] = tested on: A-375; experiment: Cell cycle arrest in human A375 cells assessed as accumulation at G2/M phase after 24 hrs by FACS flow cytometry; parameters: concentration or dose not given beside the values
[21] = tested on: A-375; experiment: Cell cycle arrest in human A375 cells assessed as accumulation at Sub-G1 phase after 24 hrs by FACS flow cytometry; parameters: concentration or dose not given beside the values
[22] = tested on: KB; experiment: Cytotoxicity against human KB cells by SRB assay
[23] = Cytotoxicity against human DWD cells after 24 hrs by SRB assay
[24] = tested on: A-375; experiment: Antitumor activity against human A375 cells assessed as upregulation of p53 protein level at 4 uM after 24 hrs by Western blotting; format: functional, cell-based; how it was run: as §1
[25] = tested on: A-375; experiment: Antitumor activity against human A375 cells assessed as upregulation of p21 protein level at 4 uM after 24 hrs by Western blotting; format: functional, cell-based; how it was run: as §1
[26] = tested on: A-375; experiment: Antitumor activity against human A375 cells assessed as upregulation of pRb protein level at 4 uM after 24 hrs by Western blotting; format: functional, cell-based; how it was run: as §1
[27] = tested on: A2780; experiment: Cytotoxicity against human A2780 cells after 24 hrs by WST-1 assay; format: functional; settings: A2780, 24 h
[28] = tested on: KB; experiment: Cytotoxicity against human KB cells after 24 hrs by WST-1 assay; format: functional

| Compound | GI50 [1] | ΔTm [2] | GI50 [3] | GI50 [4] | GI50 [5] | logP [6] | GI50 [7] | GI50 [8] | GI50 [9] | GI50 [10] | GI50 [11] | GI50 [12] | GI50 [13] | Activity [18] | Activity [19] | Activity [20] | Activity [21] | further results |
| --- | --- | --- | --- | --- | --- | --- | --- | --- | --- | --- | --- | --- | --- | --- | --- | --- | --- | --- |
| COc1ccc(-c2nnc(-c3ccc(F)cc3)o2)cc1OCCCCCOc1cc2c(cc1OC)C(=O)N1CCC[C@H]1C=N2 | 140 nM | 1.8 °C | 160 nM | < 100 nM | 120 nM | 5.17 | < 100 nM | < 100 nM | 150 nM | < 100 nM | 120 nM | 120 nM | < 100 nM | – | – | – | – | – |
| COc1ccc(-c2nnc(-c3ccc(F)cc3)o2)cc1OCCCOc1cc2c(cc1OC)C(=O)N1CCC[C@H]1C=N2 | 150 nM | 2 °C | < 100 nM | 160 nM | 160 nM | 4.39 | < 100 nM | 140 nM | < 100 nM | 150 nM | < 100 nM | 170 nM | < 100 nM | 14.14% | 74% | 5.06% | 6.79% | Activity [14]: Active; Activity [15]: Active; Activity [16]: Active; Activity [17]: Active |
| COc1ccc(-c2nnc(-c3ccc(F)cc3)o2)cc1OCCCCOc1cc2c(cc1OC)C(=O)N1CCC[C@H]1C=N2 | 290 nM | 2.5 °C | 170 nM | 100 nM | 150 nM | 4.78 | 130 nM | < 100 nM | 170 nM | < 100 nM | 160 nM | < 100 nM | 150 nM | – | – | – | – | – |
| COc1ccc(-c2nnc(-c3cc(OC)c(OC)c(OC)c3)o2)cc1OCCCOc1cc2c(cc1OC)C(=O)N1CCC[C@H]1C=N2 | 110 nM | 1.9 °C | 140 nM | 140 nM | 170 nM | 3.76 | < 100 nM | 140 nM | 120 nM | 140 nM | < 100 nM | 180 nM | < 100 nM | – | – | – | – | – |
| COc1cccc2c1C(=O)c1c(O)c3c(c(O)c1C2=O)C[C@@](O)(C(=O)CO)C[C@@H]3O[C@H]1C[C@H](N)[C@H](O)[C@H](C)O1 [DOXORUBICIN] | – | – | – | 170 nM | 140 nM | – | – | 160 nM | – | – | 170 nM | 170 nM | 140 nM | – | – | – | – | GI50 [22]: 170 nM; GI50 [23]: 100 nM |
| COc1ccc(-c2nnc(-c3ccc(C(F)(F)F)cc3)o2)cc1OCCCOc1cc2c(cc1OC)C(=O)N1CCC[C@H]1C=N2 | < 100 nM | 4 °C | 140 nM | < 100 nM | < 100 nM | 5.07 | 110 nM | < 100 nM | 110 nM | < 100 nM | 110 nM | < 100 nM | < 100 nM | 7.51% | 72.28% | 2.26% | 17.93% | Activity [24]: Active; Activity [25]: Active; Activity [26]: Active; Activity [14]: Active; Activity [15]: Active; Activity [16]: Active; Activity [17]: Active |
| COc1ccc(-c2nnc(-c3ccc(C(F)(F)F)cc3)o2)cc1OCCCCOc1cc2c(cc1OC)C(=O)N1CCC[C@H]1C=N2 | 110 nM | 2.1 °C | 160 nM | 140 nM | 160 nM | 5.44 | 150 nM | 140 nM | 120 nM | 150 nM | 140 nM | 170 nM | 160 nM | – | – | – | – | – |
| COc1ccc(-c2nnc(-c3ccc(OC)c(OCCCCOc4cc5c(cc4OC)C(=O)N4CCC[C@H]4C=N5)c3)o2)cc1OC | < 100 nM | 2.3 °C | 130 nM | < 100 nM | 130 nM | 4.28 | < 100 nM | < 100 nM | 120 nM | 110 nM | < 100 nM | 130 nM | < 100 nM | – | – | – | – | – |
| COc1ccc(-c2nnc(-c3cc(OC)c(OC)c(OC)c3)o2)cc1OCCCCOc1cc2c(cc1OC)C(=O)N1CCC[C@H]1C=N2 | < 100 nM | 2.1 °C | 160 nM | < 100 nM | 130 nM | 4.13 | 120 nM | < 100 nM | 160 nM | < 100 nM | 150 nM | 130 nM | < 100 nM | – | – | – | – | – |
| COc1ccc(-c2nnc(-c3cc(OC)c(OC)c(OC)c3)o2)cc1OCCCCCOc1cc2c(cc1OC)C(=O)N1CCC[C@H]1C=N2 | 140 nM | 1.6 °C | 150 nM | < 100 nM | < 100 nM | 4.53 | < 100 nM | < 100 nM | 120 nM | < 100 nM | < 100 nM | < 100 nM | 120 nM | 10.4% | 73.5% | 2.34% | 13.76% | Activity [14]: Active; Activity [15]: Active; Activity [16]: Active; Activity [17]: Active |
| COc1cc2c(cc1O)N=C[C@@H]1CCCN1C2=O | 160 nM | – | 200 nM | 160 nM | 150 nM | 0.88 | – | – | – | – | 170 nM | 170 nM | 110 nM | 8.02% | 73.66% | 2.98% | 15.33% | GI50 [27]: 140 nM; GI50 [28]: 170 nM |
| COc1ccc(-c2nnc(-c3ccc(OC)c(OCCCOc4cc5c(cc4OC)C(=O)N4CCC[C@H]4C=N5)c3)o2)cc1OC | < 100 nM | 1.5 °C | < 100 nM | 110 nM | 130 nM | 3.92 | < 100 nM | 110 nM | < 100 nM | 110 nM | < 100 nM | 150 nM | < 100 nM | – | – | – | – | – |
| COc1ccc(-c2nnc(-c3ccc(C(F)(F)F)cc3)o2)cc1OCCCCCOc1cc2c(cc1OC)C(=O)N1CCC[C@H]1C=N2 | < 100 nM | 1.7 °C | 130 nM | < 100 nM | 130 nM | 5.84 | < 100 nM | < 100 nM | 110 nM | 110 nM | < 100 nM | 120 nM | 110 nM | – | – | – | – | – |
